Reference: ChEMBL document CHEMBL3112585, “Inhibition of reverse transcriptase and Taq DNA polymerase by compounds possessing the coumarin framework” (Bioorg Med Chem Lett, 2014)
Calls of active or inactive are those of the source. The calls are words filed in the database; no cut-off is given here.

Columns and labels:
[1] = Inhibition of MMLV reverse transcriptase using desoxynucleotide triphosphate as substrate after 10 mins by RT-PCR analysis; parameters: species or system Moloney murine leukemia virus
Summary of the method: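 Reverse transcription mix: 1 µg RNA in commercial buffer, 2.0 U MMLV-RT, 20 µM random primers, 1.0 mM each dNTP; compounds (DMSO) added at varying concentrations during RT step. Heated 70 °C 10 min, then incubated 1 h at […]. Products on ethidium bromide-stained agarose gel, band intensities quantified by scanning; IC50 = concentration giving 50% inhibition.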

[2] = target: DNA polymerase I, thermostable (Thermus aquaticus) (UniProt P19821); assay: (§1) Inhibition of Thermus aquaticus taq DNA polymerase by PCR analysis
DNA polymerase I, thermostable (Thermus aquaticus), sequence (P19821 whole entry): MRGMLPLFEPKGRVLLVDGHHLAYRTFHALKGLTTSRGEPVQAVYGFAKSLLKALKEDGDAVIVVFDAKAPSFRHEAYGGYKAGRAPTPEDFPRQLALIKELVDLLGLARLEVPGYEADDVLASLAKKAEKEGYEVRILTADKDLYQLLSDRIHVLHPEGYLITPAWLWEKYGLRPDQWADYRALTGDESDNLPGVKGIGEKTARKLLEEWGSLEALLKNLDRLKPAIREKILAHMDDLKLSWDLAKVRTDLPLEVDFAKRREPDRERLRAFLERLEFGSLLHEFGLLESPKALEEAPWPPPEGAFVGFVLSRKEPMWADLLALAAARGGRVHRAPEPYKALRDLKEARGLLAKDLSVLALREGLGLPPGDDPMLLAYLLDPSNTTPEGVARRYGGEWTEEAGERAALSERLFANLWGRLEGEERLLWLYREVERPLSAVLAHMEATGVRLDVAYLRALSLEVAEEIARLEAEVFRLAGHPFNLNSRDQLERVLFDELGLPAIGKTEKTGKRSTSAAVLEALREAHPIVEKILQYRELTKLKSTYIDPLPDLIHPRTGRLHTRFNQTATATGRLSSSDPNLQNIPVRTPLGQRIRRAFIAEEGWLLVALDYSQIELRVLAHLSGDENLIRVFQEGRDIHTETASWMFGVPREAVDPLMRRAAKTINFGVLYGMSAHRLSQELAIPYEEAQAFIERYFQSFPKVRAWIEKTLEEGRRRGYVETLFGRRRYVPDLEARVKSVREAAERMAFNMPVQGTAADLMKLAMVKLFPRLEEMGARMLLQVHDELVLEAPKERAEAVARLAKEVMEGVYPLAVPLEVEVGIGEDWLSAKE
Summary of the method: (§2)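 PCR with 2.5 U Taq polymerase in 40 mM Tris-acetate pH 8.3, 15 mM MgCl2, […], 2.5 mM each dNTP; compounds in DMSO at varying concentrations. 35 cycles: 95 °C 1 min, anneal 56 °C, extend 72 °C 90 s. Ethidium bromide-stained gel band intensities scanned; IC50 = concentration inhibiting activity 50%.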

[3] = target: DNA polymerase I, thermostable (Thermus aquaticus, UniProt P19821); assay: as §1; summary of the method: as §2
DNA polymerase I, thermostable, sequence (P19821 whole entry): as above

IC50 [1]	inhibition [2]	IC50 [3]	Structure (SMILES)
	inactive		C/C(C=O)=C\COc1c2c(cc3oc(=O)ccc13)OCO2
		48.1 µM	C/C(=C\COc1c2c(cc3oc(=O)ccc13)OCO2)CO
	inactive		CC(C)=CCOc1c2c(cc3oc(=O)ccc13)OCO2
	inactive		CC(C)(O)C(=O)COc1c2c(cc3oc(=O)ccc13)OCO2

The next lines start with the compound.

Structure (SMILES)	IC50 [1]	inhibition [2]	IC50 [3]
C=CCc1c(O)c2ccccc2oc1=O	51 µM	inactive	
O=c1ccc2ccccc2o1 [COUMARIN]	38.6 µM	inactive	
CC(C)(O)C(O)COc1c2c(cc3oc(=O)ccc13)OCO2 (stereo unspecified)		inactive	
CC(C)(O)C(Br)COc1c2c(cc3oc(=O)ccc13)OCO2 (stereo unspecified)			57.9 µM
COc1cc2c(c3oc(=O)ccc13)OCO2		inactive	
